Experimental data: ChEMBL document CHEMBL4680166, “Dual-functional conjugates improving cancer immunochemotherapy by inhibiting tubulin polymerization and indoleamine-2,3-dioxygenase” (Eur J Med Chem, 2020)
The source made the active and inactive calls. No cut-off for these calls is given here.

Assays:
PC-3 = assay: Anticancer activity against human PC3 cells assessed as inhibition of cell proliferation measured after 72 hrs by MTT assay; format: functional, cell-based; settings: PC-3, 72 h
In short: (§1)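 Cells (A549, PC-3, HeLa, HUVEC) grown in DMEM with 10% FBS at 37 °C, 5% CO₂. Seeded at 5 × 10⁴ cells/well and allowed 24 h to attach, then exposed 72 h to a concentration series from DMSO stocks. MTT was added for 4 h and formazan dissolved in DMSO, read at 490 nm. Survival taken relative to untreated control. IC50 by Bliss method, three repeats.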

A549 = assay: Anticancer activity against human A549 cells assessed as inhibition of cell proliferation measured after 72 hrs by MTT assay; format: functional, cell-based; settings: A549, 72 h; in short: as §1
HeLa [1] = assay: Anticancer activity against human HeLa cells assessed as inhibition of cell proliferation measured after 72 hrs by MTT assay; format: functional, cell-based; in short: as §1
HeLa [2] = assay: Inhibition of IDO1 expression in hIFNgamma-stimulated human HeLa cells at 0.5 uM measured after 24 hrs by western blot assay; format: functional
In short: (§2)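 HeLa cells were treated 24 h at 37 °C and lysed in buffer containing PMSF. Protein quantified by BCA, equal amounts separated by SDS-PAGE and transferred to nitrocellulose. Blocked in 5% milk, primary antibodies overnight at 4 °C, peroxidase secondary 2 h at 25 °C. Detection by chemiluminescence, β-actin as loading control.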

HUVEC = assay: Cytotoxicity against HUVEC cells assessed as inhibition of cell proliferation measured after 72 hrs by MTT assay; format: cell-based; settings: Homo sapiens; in short: as §1
HeLa [3] = assay: Inhibition of IDO1 expression in hIFNgamma-stimulated human HeLa cells assessed as decrease in kynurenine production at 0.1 uM measured after 48 hrs by reverse-phase HPLC analysis; format: functional
In short: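 HeLa cells were given fresh L-tryptophan-containing medium with hIFN-γ (25 ng/mL) plus compound for 48 h. Collected cells were treated with 20% trichloroacetic acid and centrifuged. Supernatant analysed by reversed-phase HPLC (ODS column, acetonitrile/water, 1.0 mL/min, […]).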

[4] = Antitumor immunity against IFN-gamma stimulated human HeLa cells co-cultured with PHA-M-stimulated human PBMC cells assessed as induction of CD3+ T cell proliferation at 0.1 uM preincubated for 2 days measured after co-culturing with PBMC for 6 days by flow cytometry (reference value: 6 to 6.2%); format: functional; settings: time 8 day
HeLa [5] = assay: Induction of cell cycle arrest in human HeLa cells assessed as accumulation at S phase at 0.5 uM measured after 24 hrs by propidium iodide/RNAse staining based flow cytometry (reference value: 27.8%); format: functional
HeLa [6] = assay: Induction of apoptosis in human HeLa cells assessed as cell membrane integrity loss, chromatin condensation and apoptotic body formation by measuring strengthened orange fluorescence intensity at 0.5 uM measured after 24 hrs by AO/EB dual staining based fluorescence microscopy; format: functional
[7] = Toxicity in BALB/c nude mouse transfected with human HeLa cells assessed as spleen damage at 30 mg/kg/day, iv for 21 days by H&E staining based immunohistochemistry; format: organism-based; settings: in vivo, 504 h, time 21 day
In short: (§3)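 HeLa xenografts were grown s.c. in male BALB/c nude mice, which received i.v. tail-vein doses once daily for 21 days in Tween 80/saline vehicle, with saline controls. After 3 weeks the mice were sacrificed. Organs from one mouse per group were fixed in 4% paraformaldehyde, paraffin-embedded and sectioned. Sections were dewaxed, stained with Harris hematoxylin and eosin-phloxine, and examined microscopically for histopathologic changes.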

HeLa [8] = assay: Induction of apoptosis in human HeLa cells assessed as early apoptotic cells at 0.5 uM measured after 24 hrs by Annexin-V-FITC and PI staining based flow cytometry (reference value: 2.58%); format: functional
In short: (§4)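 HeLa cells were treated 24 h, washed twice in PBS and resuspended in binding buffer. Stained with annexin V-FITC and PI for 30 min in the dark at room temperature, then analysed by flow cytometry.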

HeLa [9] = assay: Induction of apoptosis in human HeLa cells assessed as mitochondrial membrane potential dissipation by measuring increase in green fluorescence intensity at 0.5 uM incubated for 24 hrs by JC-1 staining based fluorescence microscopic analysis; format: functional, cell-based
[10] = Toxicity in BALB/c nude mouse transfected with human HeLa cells assessed as kidney damage at 30 mg/kg/day, iv for 21 days by H&E staining based immunohistochemistry; format: organism-based; settings: in vivo, 504 h, time 21 day; in short: as §3
HeLa [11] = assay: Induction of apoptosis in human HeLa cells assessed as late apoptotic cells at 0.5 uM measured after 24 hrs by Annexin-V-FITC and PI staining based flow cytometry (reference value: 0.199%); format: functional; in short: as §4
HeLa [12] = assay: Induction of apoptosis in human HeLa cells assessed as viable cells at 0.5 uM measured after 24 hrs by Annexin-V-FITC and PI staining based flow cytometry (reference value: 96.3%); format: functional; settings: read-out: Activity; in short: as §4
HeLa [13] = assay: Induction of cell cycle arrest in human HeLa cells assessed as accumulation at G1 phase at 0.5 uM measured after 24 hrs by propidium iodide/RNAse staining based flow cytometry (reference value: 61.5%); format: functional
HeLa [14] = assay: Induction of apoptosis in human HeLa cells assessed as upregulation of PARP protein expression at 0.5 uM measured after 24 hrs by western blot analysis; format: functional, cell-based; in short: as §2
HeLa [15] = assay: Induction of apoptosis in human HeLa cells assessed as upregulation of Bax protein expression at 0.5 uM measured after 24 hrs by western blot analysis; format: functional, cell-based; in short: as §2
HeLa [16] = assay: Induction of apoptosis in human HeLa cells assessed as necrotic cells at 0.5 uM measured after 24 hrs by Annexin-V-FITC and PI staining based flow cytometry (reference value: 0.956%); format: functional; in short: as §4
HeLa [17] = assay: Induction of apoptosis in human HeLa cells assessed as mitochondrial membrane potential dissipation at 0.5 uM incubated for 24 hrs by JC-1 staining based flow cytometry (reference value: 6.6%); format: functional
HeLa [18] = assay: Induction of apoptosis in human HeLa cells assessed as upregulation of caspase-3 protein expression at 0.5 uM measured after 24 hrs by western blot analysis; format: functional, cell-based; in short: as §2
HeLa [19] = assay: Inhibition of cell migration in human HeLa cells at 0.5 uM measured after 24 hrs by wound healing assay (reference value: 61%); format: functional
In short: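 Confluent HeLa monolayers were scratched with a pipette tip and washed with ice-cold PBS. Incubated 24 h at 37 °C in DMEM/10% FBS containing compound. Wounds were photographed at 0 and 24 h and migration distance measured manually.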

[20] = Toxicity in BALB/c nude mouse transfected with human HeLa cells assessed as lung damage at 30 mg/kg/day, iv for 21 days by H&E staining based immunohistochemistry; format: organism-based; settings: in vivo, 504 h, time 21 day; in short: as §3
HeLa [21] = assay: Induction of apoptosis in human HeLa cells assessed as down regulation of Bcl-2 protein expression at 0.5 uM measured after 24 hrs by western blot analysis; format: functional, cell-based; in short: as §2
HeLa [22] = assay: Induction of cell cycle arrest in human HeLa cells assessed as accumulation at G2/M phase at 0.5 uM measured after 24 hrs by propidium iodide/RNAse staining based flow cytometry (reference value: 10.7%); format: functional
[23] = Toxicity in BALB/c nude mouse transfected with human HeLa cells assessed as heart damage at 30 mg/kg/day, iv for 21 days by H&E staining based immunohistochemistry; format: organism-based; settings: in vivo, 504 h, time 21 day; in short: as §3
[24] = Toxicity in BALB/c nude mouse transfected with human HeLa cells assessed as body weight changes at 30 mg/kg/day, iv for 21 days; format: organism-based; settings: in vivo, 504 h, time 21 day
In short: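 Five-week-old male BALB/c nude mice (18-22 g) were inoculated s.c. in the right armpit with HeLa cells (1 × 10⁷ cells/0.1 mL/mouse). At a tumour volume of 120-150 mm³, mice were randomised, five per group. Dosing was i.v. via the tail vein once daily for 21 days, in Tween 80/physiological saline; controls got an equal volume of saline. Body weight was recorded every 2 days.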

[25] = Toxicity in BALB/c nude mouse transfected with human HeLa cells assessed as liver damage at 30 mg/kg/day, iv for 21 days by H&E staining based immunohistochemistry; format: organism-based; settings: in vivo, 504 h, time 21 day; in short: as §3
HeLa [26] = assay: Induction of intracellular reactive oxygen species generation in human HeLa cells at 0.5 uM measured after 24 hrs by DCFH-DA staining based flow cytometry (reference value: 6.47%); format: functional
HeLa [27] = assay: Antitumor activity against human HeLa cells xenografted in BALB/c mouse assessed as inhibition of tumor volume at 30 mg/kg/day, iv administered for 21 days by caliper analysis; format: functional; settings: 504 h, time 21 day
In short: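 Male BALB/c nude mice, five weeks old, 18-22 g. Inoculated subcutaneously in the right armpit with 1 × 10⁷ HeLa cells/0.1 mL. At 120-150 mm³, randomized to four groups of five. Once-daily tail-vein injection for 21 days in Tween 80/physiological saline; controls received saline. Tumor volume measured every 2 days by caliper, V = AB²/2.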

HeLa [28] = assay: Induction of apoptosis in human HeLa cells assessed as cell membrane integrity loss, chromatin condensation and apoptotic body formation by measuring reduction in green fluorescence intensity at 0.5 uM measured after 24 hrs by AO/EB dual staining based fluorescence microscopy; format: functional

COc1ccc(/C=C\c2cc(OC)c(OC)c(OC)c2)cc1OCCCOC(=O)[C@H](N)Cc1cn(C)c2ccccc12
IC50 (PC-3): 580 nM
IC50 (A549): 530 nM
IC50 (HeLa [1]): 330 nM
inhibition (HeLa [2]): Active
IC50 (HUVEC): 3110 nM

COc1ccc(/C=C/C(=O)c2cc(OC)c(OC)c(OC)c2)cc1OC(=O)CCC(=O)n1cc(C2CC(=O)NC2=O)c2cc(F)ccc21 (stereo not given)
IC50 (PC-3): 1390 nM
IC50 (A549): 1280 nM
IC50 (HeLa [1]): 370 nM
IC50 (HUVEC): 4760 nM

COc1ccc(/C=C/C(=O)c2cc(OC)c(OC)c(OC)c2)cc1OC(=O)c1cccc(Cn2cc(CCOC(=O)[C@H](N)Cc3cn(C)c4ccccc34)nn2)c1
IC50 (PC-3): 620 nM
IC50 (A549): 710 nM
IC50 (HeLa [1]): 480 nM
IC50 (HUVEC): 3730 nM

COc1ccc(/C=C\c2cc(OC)c(OC)c(OC)c2)cc1OC(=O)CCC(=O)n1cc(C2CC(=O)NC2=O)c2cc(F)ccc21 (stereo not given)
IC50 (PC-3): 620 nM
IC50 (A549): 450 nM
IC50 (HeLa [1]): 270 nM
IC50 (HUVEC): 2270 nM

Cn1cc(C[C@@H](N)C(=O)O)c2ccccc21 [INDOXIMOD]
IC50 (PC-3): > 100000 nM
IC50 (A549): > 100000 nM
IC50 (HeLa [1]): > 100000 nM
inhibition (HeLa [2]): Active
inhibition (HeLa [3]): Active
IC50 (HUVEC): > 100000 nM
Activity [4]: 17.8%

COc1ccc(/C=C\c2cc(OC)c(OC)c(OC)c2)cc1O [COMBRETASTATIN A4]
Activity (HeLa [5]): 28.77%
Activity (HeLa [6]): Active
IC50 (PC-3): 400 nM
Activity [7]: Non-Toxic
Activity (HeLa [8]): 25%
Activity (HeLa [9]): Active
Activity [10]: Non-Toxic
IC50 (A549): 470 nM
Activity (HeLa [11]): 10.3%
IC50 (HeLa [1]): 210 nM
inhibition (HeLa [2]): inactive
viability at 0.5 µM (HeLa [12]): 63.3%
Activity (HeLa [13]): 4.65%
Activity (HeLa [14]): Active
Activity (HeLa [15]): Active
Activity (HeLa [16]): 1.44%
Activity (HeLa [17]): 54.2%
Activity (HeLa [18]): Active
inhibition at 0.5 µM (HeLa [19]): 79%
Activity [20]: Non-Toxic
Activity (HeLa [21]): Active
Activity (HeLa [22]): 66.57%
Activity [23]: Non-Toxic
Activity [24]: Non-Toxic
IC50 (HUVEC): 980 nM
Activity [25]: Non-Toxic
Activity (HeLa [26]): 21.8%
inhibition in vivo at 30 mg/kg/day (HeLa [27]): 57.6%
Activity (HeLa [28]): Active

COc1ccc(/C=C\c2cc(OC)c(OC)c(OC)c2)cc1OC(=O)[C@H](N)Cc1cn(C)c2ccccc12
IC50 (PC-3): 720 nM
IC50 (A549): 680 nM
IC50 (HeLa [1]): 430 nM
inhibition (HeLa [2]): Active
IC50 (HUVEC): 2530 nM

COc1ccc(/C=C\c2cc(OC)c(OC)c(OC)c2)cc1OC(=O)c1cccc(Cn2cc(CCOC(=O)CCC(=O)n3cc(C4CC(=O)NC4=O)c4cc(F)ccc43)nn2)c1 (stereo not given)
IC50 (PC-3): 850 nM
IC50 (A549): 950 nM
IC50 (HeLa [1]): 390 nM
IC50 (HUVEC): 4490 nM

COc1ccc(/C=C/C(=O)c2cc(OC)c(OC)c(OC)c2)cc1OC(=O)c1cccc(Cn2cc(CCOC(=O)CCC(=O)n3cc(C4CC(=O)NC4=O)c4cc(F)ccc43)nn2)c1 (stereo not given)
IC50 (PC-3): 1560 nM
IC50 (A549): 970 nM
IC50 (HeLa [1]): 490 nM
IC50 (HUVEC): 7190 nM

COc1ccc(/C=C/C(=O)c2cc(OC)c(OC)c(OC)c2)cc1O
IC50 (PC-3): 640 nM
IC50 (A549): 550 nM
IC50 (HeLa [1]): 350 nM
IC50 (HUVEC): 1240 nM
